The values below come from ChEMBL document CHEMBL1147832, “Flexible synthesis and biological evaluation of novel 5-deoxyadenophorine analogues” (Bioorg Med Chem Lett, 2006).

Test [1] addresses T1, Beta-galactosidase (Aspergillus niger) (UniProt P29853).
T1 sequence (whole entry): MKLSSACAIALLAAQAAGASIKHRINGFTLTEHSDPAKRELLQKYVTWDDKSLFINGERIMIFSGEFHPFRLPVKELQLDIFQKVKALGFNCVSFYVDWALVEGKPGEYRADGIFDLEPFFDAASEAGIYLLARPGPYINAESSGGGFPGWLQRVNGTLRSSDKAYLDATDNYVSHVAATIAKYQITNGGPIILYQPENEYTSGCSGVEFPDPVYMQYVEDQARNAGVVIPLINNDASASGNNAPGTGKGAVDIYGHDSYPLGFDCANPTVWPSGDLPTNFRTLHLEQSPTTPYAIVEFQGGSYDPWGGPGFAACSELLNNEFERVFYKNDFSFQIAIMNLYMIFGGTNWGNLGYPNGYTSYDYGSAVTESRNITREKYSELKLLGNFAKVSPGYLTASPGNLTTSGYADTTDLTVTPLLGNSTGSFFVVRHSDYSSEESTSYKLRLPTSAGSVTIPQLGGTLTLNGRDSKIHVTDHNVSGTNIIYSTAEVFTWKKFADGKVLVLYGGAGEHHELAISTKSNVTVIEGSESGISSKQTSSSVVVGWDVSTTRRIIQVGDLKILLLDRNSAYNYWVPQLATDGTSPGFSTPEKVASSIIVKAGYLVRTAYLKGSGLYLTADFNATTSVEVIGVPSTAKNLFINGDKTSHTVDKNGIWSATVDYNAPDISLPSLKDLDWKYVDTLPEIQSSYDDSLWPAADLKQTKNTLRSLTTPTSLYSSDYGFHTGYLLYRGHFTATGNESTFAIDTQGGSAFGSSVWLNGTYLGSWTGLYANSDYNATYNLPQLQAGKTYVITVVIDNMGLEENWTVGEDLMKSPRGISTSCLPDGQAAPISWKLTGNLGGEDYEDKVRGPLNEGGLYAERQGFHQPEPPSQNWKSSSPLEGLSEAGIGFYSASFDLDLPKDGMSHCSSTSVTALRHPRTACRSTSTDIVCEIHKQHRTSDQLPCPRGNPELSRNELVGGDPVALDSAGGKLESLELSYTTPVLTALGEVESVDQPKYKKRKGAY
Description: Inhibition of Aspergillus beta galactosidase at 1 mM. The method, boiled down:
(§1)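 Commercial enzymes: yeast α-glucosidase, almond β-glucosidase, green coffee bean α-galactosidase, Aspergillus β-galactosidase. Each was run at its optimum pH and temperature with the matching p-nitrophenyl glycoside at a substrate concentration equal to the calculated Km. Inhibitor was at 1 mM final. Low-pH reactions were stopped with 400 mM Na2CO3. Released p-nitrophenol was read at 405 nm, giving % inhibition.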

Test [2] can be described thus: Inhibition of yeast alpha glucosidase. More on the design: species or system Saccharomyces cerevisiae.
Test [3] deals with Alpha-galactosidase (Coffea arabica, UniProt Q5DUH8). Description: Inhibition of green coffee alpha galactosidase.
Alpha-galactosidase, sequence (Q5DUH8 whole entry): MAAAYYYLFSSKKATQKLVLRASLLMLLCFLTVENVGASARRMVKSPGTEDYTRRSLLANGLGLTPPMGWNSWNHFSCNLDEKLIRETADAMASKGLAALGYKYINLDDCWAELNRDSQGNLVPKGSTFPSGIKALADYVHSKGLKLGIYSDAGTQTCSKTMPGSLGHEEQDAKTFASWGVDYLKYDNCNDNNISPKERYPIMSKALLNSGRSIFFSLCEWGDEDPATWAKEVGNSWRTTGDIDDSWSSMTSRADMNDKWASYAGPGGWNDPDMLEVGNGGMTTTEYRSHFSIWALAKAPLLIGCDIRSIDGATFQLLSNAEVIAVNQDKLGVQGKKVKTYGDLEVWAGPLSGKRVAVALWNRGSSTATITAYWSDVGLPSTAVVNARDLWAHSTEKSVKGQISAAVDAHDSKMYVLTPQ
Test [4] concerns the target Alpha-galactosidase (Coffea arabica) (UniProt Q5DUH8). Description: Inhibition of green coffee alpha galactosidase at 1 mM. A digest of the protocol: as §1
In test [5] the test system is Saccharomyces cerevisiae. The test is described as follows: Inhibition of yeast alpha glucosidase at 1 mM. The method, boiled down: as §1
The target of test [6] is T2, Beta-galactosidase (Bos taurus, UniProt Q58D55).
T2 sequence (Q58D55 whole entry): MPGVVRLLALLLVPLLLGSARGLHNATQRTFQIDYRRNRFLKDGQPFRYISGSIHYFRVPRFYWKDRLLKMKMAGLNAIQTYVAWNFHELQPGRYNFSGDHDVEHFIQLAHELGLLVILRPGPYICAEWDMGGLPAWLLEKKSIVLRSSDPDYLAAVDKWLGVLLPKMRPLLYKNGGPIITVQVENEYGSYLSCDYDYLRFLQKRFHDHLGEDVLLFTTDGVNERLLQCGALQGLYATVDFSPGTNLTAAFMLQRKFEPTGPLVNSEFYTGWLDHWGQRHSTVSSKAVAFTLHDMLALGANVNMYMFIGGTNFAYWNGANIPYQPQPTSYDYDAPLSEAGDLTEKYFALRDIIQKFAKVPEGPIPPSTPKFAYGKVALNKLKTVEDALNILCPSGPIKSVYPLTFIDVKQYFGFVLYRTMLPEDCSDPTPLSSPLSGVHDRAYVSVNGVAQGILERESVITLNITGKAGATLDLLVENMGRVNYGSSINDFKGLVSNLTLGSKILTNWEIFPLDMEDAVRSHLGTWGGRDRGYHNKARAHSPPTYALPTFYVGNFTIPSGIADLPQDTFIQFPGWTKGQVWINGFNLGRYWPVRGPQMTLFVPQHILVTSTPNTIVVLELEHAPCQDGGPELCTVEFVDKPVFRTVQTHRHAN
Description: Inhibition of bovine liver beta galactosidase.

Test [7] concerns the target T3, Alpha-glucosidase-like (Oryza sativa Japonica Group) (UniProt A0A5S6RD55).
T3 sequence (whole entry): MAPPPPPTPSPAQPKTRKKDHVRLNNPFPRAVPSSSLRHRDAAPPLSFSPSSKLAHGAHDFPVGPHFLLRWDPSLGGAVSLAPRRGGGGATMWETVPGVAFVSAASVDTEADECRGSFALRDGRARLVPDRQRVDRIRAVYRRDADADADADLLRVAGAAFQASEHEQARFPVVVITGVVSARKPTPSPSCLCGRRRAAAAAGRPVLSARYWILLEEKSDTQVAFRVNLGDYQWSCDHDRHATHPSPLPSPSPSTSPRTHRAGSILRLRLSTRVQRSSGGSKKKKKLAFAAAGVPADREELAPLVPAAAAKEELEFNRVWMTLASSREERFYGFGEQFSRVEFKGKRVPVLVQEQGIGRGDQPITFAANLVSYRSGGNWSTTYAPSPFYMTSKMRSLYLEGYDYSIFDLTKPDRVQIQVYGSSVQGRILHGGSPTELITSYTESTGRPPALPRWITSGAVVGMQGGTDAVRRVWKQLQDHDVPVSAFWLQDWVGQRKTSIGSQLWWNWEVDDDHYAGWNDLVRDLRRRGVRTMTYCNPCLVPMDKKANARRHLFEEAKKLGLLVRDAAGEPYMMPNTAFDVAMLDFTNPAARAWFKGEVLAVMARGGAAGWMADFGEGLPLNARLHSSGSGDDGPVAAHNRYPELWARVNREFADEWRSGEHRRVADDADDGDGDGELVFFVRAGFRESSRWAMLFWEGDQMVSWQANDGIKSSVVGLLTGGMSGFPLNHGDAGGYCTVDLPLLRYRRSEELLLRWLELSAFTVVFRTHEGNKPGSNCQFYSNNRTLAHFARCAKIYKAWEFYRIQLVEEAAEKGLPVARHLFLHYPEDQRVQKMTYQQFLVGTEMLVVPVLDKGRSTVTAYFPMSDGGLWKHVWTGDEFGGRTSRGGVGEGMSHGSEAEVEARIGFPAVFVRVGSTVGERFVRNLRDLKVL
The test is described as follows: Inhibition of rice alpha glucosidase at 1 mM.

Broadly, the inhibition is the share of the control response that was lost under treatment. High values mean a strong effect, low ones a weak effect. The Ki is a dissociation constant, usually derived from enzyme kinetics or from competition with a known ligand. Read a low Ki as higher affinity. As a reminder, the IC50 is the point on the concentration scale where inhibition reaches its midpoint. Low readings indicate higher potency, high ones lower potency.

The structures appear in SMILES notation.

Alpha-galactosidase (Coffea arabica), sequence (Q5DUH8 as listed by the source): as the sequence (Q5DUH8 whole entry) above

In test [1], `CCCCCCC[C@@H]1C[C@@H](O)[C@@H](O)[C@@H](CO)N1` yielded an inhibition of less than 40%. Moreover, the values for the Ki in test [2] and in test [3] were 154 µM and 141 µM, respectively.
`CCCCCCC[C@@H]1C[C@H](O)[C@@H](O)[C@@H](CO)N1`: the inhibition in test [4], in test [1] and in test [5] was less than 40% throughout.
As for `CCCCCCCCCCC[C@@H]1C[C@H](O)[C@@H](O)[C@@H](CO)N1`, the inhibition in test [4] and in test [1] was less than 40% in each case. The molecule also registered a Ki in test [2] of 196 µM.
In the case of `CCC[C@@H]1C[C@H](O)[C@@H](O)[C@@H](CO)N1`, the inhibition in test [4], in test [1] and in test [5] was less than 40% each time.
In test [1], `CC[C@@H]1C[C@@H](O)[C@@H](O)[C@@H](CO)N1` had an inhibition of less than 40%. The Ki in test [2] is 123 µM; in test [3] it was 721 µM.
For `CCCC[C@@H]1C[C@H](O)[C@@H](O)[C@@H](CO)N1`, the inhibition in test [4], in test [1] and in test [5] was less than 40% each time.
Take `CC[C@@H]1C[C@H](O)[C@@H](O)[C@@H](CO)N1`: the values for the 50% inhibitory concentration (IC50) in test [6] and in test [3] were 34 µM and 6.4 µM, respectively. Further, the inhibition in test [7] is less than 40%.
